Tested on: MS2 coat protein
Experiment: apparent Kd, MS2 coat protein; higher = weaker binding; RNA-MaP array; FMN 200 µM where present
Summary of the method: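 Designs were transcribed by stalled E. coli RNA polymerase on Illumina sequencing-chip clusters. They were titrated with SNAP-549-labelled MS2 coat protein from 0.7 or 1.5 nM, doubling to 3 µM, without and then with constant ligand. Buffer: 100 mM Tris-HCl pH 7.5, 80 mM KCl, 4 mM MgCl2, BSA, DTT, yeast tRNA, Tween-20. Green signal was normalised to red-channel RNA signal and control-cluster median Fmax. Apparent Kd is the median of filtered per-cluster binding-curve fits.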

[1] = designed as: OFF switch for flavin mononucleotide, no ligand
[2] = ligand present: flavin mononucleotide, designed as: OFF switch for flavin mononucleotide
[3] = ligand present: flavin mononucleotide, designed as: ON switch for flavin mononucleotide
[4] = designed as: ON switch for flavin mononucleotide, no ligand

| Sequence | apparent Kd [1] [nM] | apparent Kd [2] [nM] | apparent Kd [3] [nM] | apparent Kd [4] [nM] |
| --- | --- | --- | --- | --- |
| ACGUGUCGUGUAGGAUAUGACACAGGAAACUGGUCAGAAGGACAUGAGGAUCACCCAUGUAAAGUGUUUAAGGAUGACGUAUGC | 49.9 | 151 | – | – |
| AGUGCCUCGAGAGGAUAUACAUGAGGAUCACCCAUGUAAGUAGAGGUGGAAACACCUCUACAAAUGUAGAAGGCUCGAGGCACA | 18 | 52.2 | – | – |
| CACCGACCCUAUGUGUUCUAAACAUGAGGAUCACCCAUGUAUAGAAGGGUCUUCGCGAAACGCAGACAGGAUAUGUACAGGAGU | 7.23 | 13.6 | – | – |
| AAUGGGCAGCAGAAGGCAUGUCUACGGACAUGAGGAUCACCCAUGUAGUAAAGCCGAAAGGCGCAUGAGGAUAUGCUGCCCUAA | – | – | 8.23 | – |
| CGAUGACAAAGUCAUCGAAUACGAACAUGAGGAUCACCCAUGUAGGAUAUGCUACUCAAAGAGUAGCAGAAGGACAUGUGCCUU | 36.9 | 271 | – | – |
| CGAGAUCUUGAGAAGGCAUAAUAUAUAAUACCACAUGUUUACAUGAGGAUCACCCAUGUUUCCUAUGAGGAUAUCAGGAUUUCG | 20.9 | 17.1 | – | – |
| UGGAAACAUGAGGAUCACCCAUGUAAAAGGUGGUCAGGAUAUGCGAAAAGAAAAAGAAAAGUAGAAGGGACAAGAA | – | – | 1200 | 459 |
| AAUAAAUAUAAAUUUUAUUUGUCGUAGGAUAUGGGUGACAUGAGGAUCACCCAUGUUGCAGACGACCAGAAGGGCGGCGGAUAU | – | – | 23.2 | 117 |
| AACAAUCACAUAGGAUAUAGAAUAUUAUAUUUUUACAUGAGGAUCACCCAUGUUUUAUUGGGAUUCUAGAAGGAUGAGUAAUAA | – | – | 90.8 | 162 |
| CCAUCGAGUGUGAGGAUAUGCUGGUCCUUGGAUCAGCAGAAGGCACAUGAGGAUCACCCAUGUGGAAACGGUGG | 26.6 | 191 | – | – |
| UGUCGGAGCAGAGGAUAUUACAUGAGGAUCACCCAUGUAUAAACCAAUAGCUGGAAACAGCAAUGUAAGAAGGCUGCUCCGACA | 5.28 | 10.1 | – | – |
| AUCAGCUCGUCAGGAUAUACGUCACUGCGUCAGCAGUGUGGUAAGAACACAUGAGGAUCACCCAUGUAGAAGGGACGAGCUGAU | 6.31 | 7.81 | – | – |
| UGCGAGCAGAUCGUCCGCUCACAUGAGGAUCACCCAUGUAGGAGAAGGCGCCAUGAAGGCAGCGGCGAGGAUAUCCUCGUGGGC | 78 | 77.6 | – | – |
| GUAGCUAUCGGAGGAUAUUCAUACCGGAAACGGACAUGAGGAUCACCCAUGUGUCGAAAGCCUUGGGAGAAGGCCGAUAGCUAC | – | – | 59.2 | 181 |
| CGCAAGUAUACAUGAGGAUCACCCAUGUCAAUCAUGGUAUUCAGAAGGUACAAUUCAAUAUAUAGUAAGGAUAUGAAAUUUGCG | – | – | 112 | 107 |
| GUCUGGCUAGGAUAUACAGUGUCCACGAGUUAGUUGCUCUAACAUGAGGAUCACCCAUGUAGAAGGAGCGAGAA | 20.5 | 63.7 | – | – |
| UCUAUGAAGAUUCGUCAAUACAGUUAGGAUAUGAGAGACAUGAGGAUCACCCAUGUGCAUGUUGAUUAGAAGGAACAAUUAUCU | 20.9 | 19.3 | – | – |
| AUAUUUGAUGAGGAUAUCGUUGUGGGUAUAUAGCGAGAAGGCAUUACAUGAGGAUCACCCAUGUAGUGUGGGUU | 25.9 | 37 | – | – |
| CUUUUGUGAGGAUAUCAGUAGUAAAAAAAUAAAAUUUCUACUGAGAAGGCACAUGAGGAUCACCCAUGUUCCUC | 34 | 184 | – | – |
| AUCAGCUCGUCAGGAUAUACGUCACUGCGUCAGCAGUCUGGUAAGAUCACAUGAGGAUCACCCAUGUAGAAGGGACGAGCUGAU | 19.1 | 288 | – | – |
| AGAUAGUUAUAACGCCAUCCCUACAUGAGGAUCACCCAUGUGCAGGAUAUAGGCUUGAAGCAGACCUAGAAGGGCACAGGCUGA | 8.34 | 22.2 | – | – |
| GUAACAUGAGGAUCACCCAUGUAUAGAACACUCAAUAGAUUUGAGGAUAUAGUGGAAUUUACACACUAGAAGGCAGUGGGUGCA | – | – | 253 | 181 |
| ACAUGAGGAUCACCCAUGUAUUUAUUUGAAUCUUAAGUUACGUAGGAUAUCGUGUAUACUAUCAUCGAGAAGGACGAUGUGAUA | – | – | 13.6 | 15.4 |
| CAGGUUAGAGGAUAUACGUAGGUACAGAUCUGUGUGUUUCUACAUGAGGAUCACCCAUGUAGAAGGCUAUCCUG | 25.6 | 20 | – | – |
| AAGCUAACCACAGGAUAUCCACAUGAGGAUCACCCAUGUUGCUGAAGAGCAGGAGAAGGGUGGUGGGCAGAGUGCGCUGUCGUG | – | – | 8.75 | 53.5 |
| CCGAAUGUCACAGGAUAUGGUCCGGGCUCACGACCAGAAGGGUGAUCUCACAUGAGGAUCACCCAUGUGUAGGCGUUAGGCUAC | – | – | 114 | 35.3 |
| GACAUGAGGAUCACCCAUGUCCUUCCAGAAGGCUGGCGCGCGAAACCUAAAUCAGUUCCGCGCACAGAGGAUAUGGGCAGUUGG | – | – | 15.9 | 72.2 |
| GUGAUCUGAGUGAGGAUAUCCUUUAAGUAAUUGCAGGAGAAGGCACAUGAGGAUCACCCAUGUACAUCUUCGCG | 36.1 | 119 | – | – |

| Sequence | apparent Kd [1] [nM] | apparent Kd [2] [nM] | apparent Kd [3] [nM] | apparent Kd [4] [nM] |
| --- | --- | --- | --- | --- |
| GAUCAACAUGAGGAUCACCCAUGUGAGGAUAUGAUACUAUGUACUUCGGUACAUAGUAUCAGAAGGCACAUAAA | 67.9 | 218 | – | – |
| AGAUGACAAAGUCAUCUCGCUUUGACAUGAGGAUCACCCAUGUAGGAUAUAUUACUCAAAGAGUAAUAGAAGGACAUGUGUCUG | 49 | 155 | – | – |
| GUCGUGCAGCUUUGCUGUACGAGUACAUGAGGAUCACCCAUGUAGGAUAUGGUACGCUUUGCGUGCCAGAAGGACGUGCGUUGG | 48 | 134 | – | – |
| GAGAUGUCAGGAUAUGUGUAAAGAAUAAAACAAAUAACAACACAGAAGGGACAUGAGGAUCACCCAUGUUACUC | 24.9 | 54.6 | – | – |
| GUGCAAUGAGGAUAUACGUAGGUGAACAUCUGUGUGCUCCUACAUGAGGAUCACCCAUGUAGAAGGCAUGUCAC | 12.3 | 22.6 | – | – |
| GGGUACAGUGAGAAGGUCUGCGGAUUCCUUAACAUGAGGAUCACCCAUGUAGAAGGAUAUCACAGGUAAAGGUCGUCUAACGAU | 5.49 | 6.82 | – | – |
| GAUUAAUGCAAGGAUAUGCUAUUAAUUUAUUUUGCAGAAGGUGCAACAUGAGGAUCACCCAUGUUGGAGGGUAU | 22.3 | 33.4 | – | – |
| GAAUAAUUGAUCCAUUUUUAAAACAUGAGGAUCACCCAUGUGCAGGAUAUCGUGUGAGUUAAAUACGAGAAGGGCAAGAACUGU | 201 | 214 | – | – |
| AUAUUGUGAGGAUAUGAACAUAGUAUCGAAAGAUACUAAGUUCAGAAGGCACAUGAGGAUCACCCAUGUUUCUC | 70.2 | 738 | – | – |
| UAUAUGUCAGGAUAUUAGUUGAGGUGGAAUUUAGCCUCUGCUGAGAAGGGACAUGAGGAUCACCCAUGUUCCUC | 21.9 | 200 | – | – |
| AAGGGAUGAGCGUAGGAUAUAGGAGAAGUGACAUGAGGAUCACCCAUGUAAAAGGAGGGAUGAGACUAGAAGGACGAGGUAGGAG | – | – | 125 | 107 |
| AGCUGUGGCCAAGGAUAUCUAACCUUAAAUACCGACGUAUAGUCGGACAUGAGGAUCACCCAUGUGGAGAAGGUGGUCUCAGCA | 25.3 | 37.3 | – | – |
| ACGGUUUACCAGAAGGACAUGAGGAUCACCCAUGUAGGAUAUGGGAAGUUGGUCUCCUUCAAAUAAGGCCCUCAGAGCUUCAAA | – | – | 31.2 | 446 |
| GACAUGAGGAUCACCCAUGUCCAACCAGAAGGCCAGAAAUCGAACCCGUGUAUCGGGUCCGAGAUGGAGGAUAUGGGCGCCGAA | – | – | 32.4 | 72.4 |
| ACAAUAGUAUCUCAUGUAUUACAUGAGGAUCACCCAUGUAACUAGGAUAUGUAUUAGAAUUUACAACAGAAGGAGUUAUUAUGU | 9.03 | 17.7 | – | – |
| GACUUGGCUACAUGAGGAUCACCCAUGUUUGACUGGAUCAAUUAGGAUAUAGUGAUAUGCAACAAUUAGAAGGGAUGUUUACGG | – | – | 45.2 | 56.6 |
| AAUUGGAUCCAGAAGGCAUGGACGACCCGUCACAUUAACAUGAGGAUCACCCAUGUAUAAAGACAUGAGGAUAUGGAUCCUAAA | – | – | 7.99 | 25.7 |
| UAAAAGUAGGUAGGAUAUCAUCACGGAAGAUCCUGGAUACUUAGUACAUGAGGAUCACCCAUGUAUGAGAAGGACCAGUGUUUG | 12.5 | 14.8 | – | – |
| AGUCGGAGCAGAGGAUAUACAUGAGGAUCACCCAUGUAAAUGGAAGAAGACUGGAAACAGUCAAUGUAGAAGGCUGCUCCGACA | 121 | 625 | – | – |
| UUACCUCAUGAGAAGGACAUGAGGAUCACCCAUGUAGGAUAUCAUGGGUCAGUGGAAUUGAAUCUUCGGAUUCAAUAACUCUAC | – | – | 44 | 140 |
| CUCAGACAUGAGGAUCACCCAUGUGAGGAUAUGAUGCAGCAGUGGUCUACGCUGUGCAUCAGAAGGCACAUGUG | 36.5 | 12.5 | – | – |
| GUAGCAUACCGAGGAUAUUCAUACCGGAAACGGACAUGAGGAUCACCCAUGUGGCGAAAGCCUUUGGAGAAGGCGGAAUGCUAC | – | – | 11.7 | 13.2 |
| AGCAGACGAGGAUAUAGAUUUGUUGACAUGAGGAUCACCCAUGUGAUCGAUCUAUUAUAUUUAGAAGGUGUCUGCU | 12.9 | 13.5 | – | – |
| CGAUAGGACAGAGGAUAUACACAUGAGGAUCACCCAUGUGAUUACAACGCUUAAGCUUCAAACAUGUAGAAGGCUGUCCUAUCG | 10.8 | 19.4 | – | – |
| GGACGCGUAGGAUAUGCAAUCGAAGUCGAGUUUUCUGGUGGACAUGAGGAUCACCCAUGUAGAAGGAUGUAGCA | 44.2 | 33.4 | – | – |
| AUGGUUGUCGUAGGAUAUGUAGGAUAUUCCUACAUGAGGAUCACCCAUGUUCGCAUGGAAGAAGGACAGAAGGACGAUGACCAA | – | – | 21.1 | 531 |
| GGGCUCGGAGGAUAUACAUGAGGAUCACCCAUGUAUCUGGGUCUUAUUGGGCUCGGGUGUAGAAGGCUGGGUCU | 13.9 | 15.5 | – | – |
